Experimental findings from ChEMBL document CHEMBL1155029, “Novel amodiaquine congeners as potent antimalarial agents” (Bioorg Med Chem, 2008) are described below.

Test [1] is described as follows: Cytotoxicity against HMEC1 cells by MTT assay. The format is cell-based. As to conditions: Homo sapiens, HMEC-1. Summed up: (§1)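 Human cell lines (SV40-immortalized microvascular endothelial HMEC-1 in MCDB 131 with 10% FCS, EGF, hydrocortisone, glutamine, Hepes; K562 in RPMI 1640 with 10% FCS, glutamine) exposed to serial compound dilutions 72 h at 37 °C, 5% CO2. MTT added 3 h; formazan dissolved in SDS/DMF buffer pH 4.7, read 550 nm (ref 650 nm). IC50 for 50% growth inhibition.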
In general terms: Tetrazolium assays rely on reduction of a dye to a coloured formazan, in cell work by metabolically active cells.

A further test concerns K562. The test is described as follows: Cytotoxicity against human K562 cells by MTT assay. The format is cell-based. Summed up: as §1
Test [2] is described as follows: Cytotoxicity against mouse WEHI13 cells by MTT assay. The format is cell-based. In a few lines: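 Murine WEHI clone 13 fibrosarcoma cells in RPMI 1640 with 10% FCS and glutamine, treated with serial compound dilutions 72 h at 37 °C, 5% CO2. MTT added for 3 h, formazan solubilized in SDS/DMF lysing buffer pH 4.7, absorbance 550 nm against 650 nm reference. IC50 is dose giving 50% growth inhibition.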

Test [3] concerns Plasmodium falciparum. The test is described as follows: Antimalarial activity against chloroquine-sensitive Plasmodium falciparum D10 as LDH reporter activity. The format is functional, organism-based. In a few lines: (§2)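 Asynchronous P. falciparum cultures (1–1.5% parasitaemia, 1% final hematocrit) exposed to serial dilutions for 72 h at 37 °C under 1% O2/5% CO2/94% N2. Compounds dissolved in water or DMSO, diluted in medium (final DMSO <1%). Growth read as pLDH activity (OD650, modified Makler method). IC50 given as mean ± SD of at least three experiments in duplicate.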

The subject of test [4] is Plasmodium falciparum. The test is described as follows: Relative selectivity against Plasmodium falciparum D10 as IC50 ratio compared to chloroquine. The format is functional. Summed up: (§3)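 Asynchronous P. falciparum cultures (D-10 or W-2; 1–1.5% parasitaemia, 1% haematocrit) incubated 72 h at 37 °C under 1% O2/5% CO2/94% N2 with serial drug dilutions (water or DMSO, final DMSO <1%). Growth read as pLDH activity at OD650. Chloroquine IC50 divided by compound IC50 within each experiment, ratios averaged.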

In test [5] the test system is Plasmodium falciparum. The test is described as follows: Antimalarial activity against chloroquine-resistant Plasmodium falciparum W2 as LDH activity. The format is functional, organism-based. In a few lines:
as §2

Test [6] has as its system Plasmodium falciparum. As to the kind of experiment: Relative selectivity against Plasmodium falciparum W2 as IC50 ratio compared to chloroquine. The format is functional. Summed up: as §3
Test [7] in a line: Ratio of IC50 for chloroquine-resistant Plasmodium falciparum W2 to IC50 for chloroquine-sensitive Plasmodium falciparum D10. The test is classed as functional.

The structures appear in SMILES notation.

As for `CCN(CC)CCCC(C)Nc1ccnc2cc(Cl)ccc12` (stereo not given) [CHLOROQUINE], the IC50 was above 32000 nM in test [1], 29000 nM in the test on K562 and above 38000 nM in test [2].
On to `CCN(CC)Cc1cc(-c2ccccc2)n(Nc2ccnc3cc(Cl)ccc23)c1C`, for which the IC50 in the test with Plasmodium falciparum [3] amounted to 42.7 nM; in the test with Plasmodium falciparum [5], 59.2 nM; in test [1] it was 16700 nM; in the test with K562 it was 3620 nM; in test [2], 4380 nM. For the same compound, the “Ratio IC50” value in the test on Plasmodium falciparum [4] stood at 0.7; in the test on Plasmodium falciparum [6], 9.9; in test [7] it was 1.4.
Turning to `Cc1c(CNC(C)(C)C)cc(-c2ccccc2)n1Nc1ccnc2cc(Cl)ccc12`, the values for the IC50 in the test with Plasmodium falciparum [3] and in the test on Plasmodium falciparum [5] were 63.5 nM and 1180 nM, respectively. Further, the “Ratio IC50” value turned out to be 0.4 in the test on Plasmodium falciparum [4], 0.7 in the test on Plasmodium falciparum [6] and 18.5 in test [7].
As for `Cc1c(CNC[C@@H]2CCCN3CCCC[C@H]23)cc(-c2ccccc2)n1Nc1ccnc2cc(Cl)ccc12`, the IC50 in the test with Plasmodium falciparum [3] came out at 36.5 nM; in the test with Plasmodium falciparum [5] it was 515 nM; in test [1], 13500 nM; with K562, 1680 nM; in test [2], 7440 nM. Moreover, the “Ratio IC50” value in the test with Plasmodium falciparum [4] was 0.8; in the test with Plasmodium falciparum [6], 1.1; in test [7] it was 14.1.
Turning to `Cc1cc(CNC(C)(C)C)c(C)n1Nc1ccnc2cc(Cl)ccc12`, the IC50 worked out at 48.6 nM in the test with Plasmodium falciparum [3] and 255 nM in the test on Plasmodium falciparum [5]. Besides, the “Ratio IC50” value was 0.3 with Plasmodium falciparum [4], 0.9 in the test on Plasmodium falciparum [6] and 5.3 in test [7].
Taken in the same sequence, the figures for `Oc1cc(Nc2ccnc3cc(Cl)ccc23)ccc1CNCC12CCCN1CCC2` were 81.9 nM, 77 nM, 0.4, 2.2 and 0.9.
With `CCN(CC)Cc1cc(-c2ccc(Cl)cc2)n(Nc2ccnc3cc(Cl)ccc23)c1C`, the IC50 was 26.1 nM with Plasmodium falciparum [3], 42.5 nM with Plasmodium falciparum [5], 5810 nM in test [1] and 1450 nM in test [2]. Further, the results for the “Ratio IC50” value (in the test with Plasmodium falciparum [4]; with Plasmodium falciparum [6]; in test [7]) were 0.9, 18.5 and 1.6, respectively.
In the case of `CCN(CC)Cc1cc(C)n(Nc2ccnc3cc(Cl)ccc23)c1C`, the IC50 in the test on Plasmodium falciparum [3] stood at 69 nM; with Plasmodium falciparum [5], 193 nM. In addition, the “Ratio IC50” value turned out to be 0.2 in the test on Plasmodium falciparum [4], 1.2 in the test with Plasmodium falciparum [6] and 2.8 in test [7].
As to `Cc1cc(CNC[C@@H]2CCCN3CCCC[C@H]23)c(C)n1Nc1ccnc2cc(Cl)ccc12`, the IC50 in the test with Plasmodium falciparum [3] was determined as 70.7 nM; with Plasmodium falciparum [5], 53.4 nM; in test [1] it was 5400 nM; in test [2] it was 5510 nM. Moreover, the “Ratio IC50” value is 0.4 in the test on Plasmodium falciparum [4], 3.1 in the test on Plasmodium falciparum [6] and 0.8 in test [7].
Turning to `Cc1cc(CNCC23CCCN2CCC3)c(C)n1Nc1ccnc2cc(Cl)ccc12`, the IC50 with Plasmodium falciparum [3] stood at 222 nM; in the test with Plasmodium falciparum [5], 358 nM. For the same compound, the “Ratio IC50” value in the test on Plasmodium falciparum [4] amounted to 0.1; in the test with Plasmodium falciparum [6], 0.5; in test [7], 1.6.
As for `Cc1c(CN2CCCC2)cc(-c2ccccc2)n1Nc1ccnc2cc(Cl)ccc12`, the IC50 in the test with Plasmodium falciparum [3] stood at 42.9 nM; in the test on Plasmodium falciparum [5], 140 nM; in test [1], 12900 nM; with K562, 2920 nM; in test [2] it was 3880 nM. Also, the “Ratio IC50” value with Plasmodium falciparum [4] amounted to 0.7; in the test on Plasmodium falciparum [6], 4.2; in test [7], 3.3.
Consider `Oc1cc(Nc2ccnc3cc(Cl)ccc23)ccc1CNCCC12CCCN1CCC2`, for which the IC50 with Plasmodium falciparum [3] is 90.3 nM; with Plasmodium falciparum [5] it was 153 nM; in test [2], 12200 nM. The figures for the “Ratio IC50” value (with Plasmodium falciparum [4]; with Plasmodium falciparum [6]; in test [7]) were 0.3, 2.1 and 1.7, respectively.
Regarding `CCN(CC)Cc1ccc(Nc2ccnc3cc(Cl)ccc23)cc1O` [ISOQUINE], the results for the IC50 with Plasmodium falciparum [3] and in the test on Plasmodium falciparum [5] were 23.7 nM and 30.2 nM, respectively. Besides, the results for the “Ratio IC50” value (in the test on Plasmodium falciparum [4]; in the test with Plasmodium falciparum [6]; in test [7]) were 1.3, 17.6 and 1.3, respectively.
Consider `Cc1c(CNCC[C@@H]2CCCN3CCCC[C@H]23)cc(-c2ccccc2)n1Nc1ccnc2cc(Cl)ccc12`, for which the IC50 amounted to 154 nM with Plasmodium falciparum [3]; 776 nM in the test on Plasmodium falciparum [5]; 14600 nM in test [1]; 2610 nM in the test with K562; 7220 nM in test [2]. Besides, the “Ratio IC50” value with Plasmodium falciparum [4] amounted to 0.2; in the test on Plasmodium falciparum [6], 0.8; in test [7] it was 5.
Consider `Cc1c(CN2CCCC2)cc(-c2ccc(Cl)cc2)n1Nc1ccnc2cc(Cl)ccc12`, for which the IC50 in the test with Plasmodium falciparum [3] turned out to be 30.7 nM; in the test with Plasmodium falciparum [5] it was 49.6 nM; in test [1] it was 7180 nM; in test [2] it was 2060 nM. In addition, the “Ratio IC50” value with Plasmodium falciparum [4] came out at 0.8; in the test with Plasmodium falciparum [6], 15.8; in test [7], 1.6.
As to `Oc1cc(Nc2ccnc3cc(Cl)ccc23)ccc1CNC[C@@H]1CCCN2CCCC[C@H]12`, the IC50 with Plasmodium falciparum [3] was 8.5 nM; in the test on Plasmodium falciparum [5], 14.3 nM; in test [1] it was 7940 nM; in test [2], 4430 nM. Besides, the results for the “Ratio IC50” value with Plasmodium falciparum [4] and with Plasmodium falciparum [6] were 2.8 and 22, respectively.
For `Cc1cc(CN2CCCC2)c(C)n1Nc1ccnc2cc(Cl)ccc12`, the values for the half-inhibitory concentration (IC50) in the test on Plasmodium falciparum [3] and with Plasmodium falciparum [5] were 80.7 nM and 336 nM, respectively. Further, the “Ratio IC50” value was 0.2 in the test on Plasmodium falciparum [4], 0.7 in the test on Plasmodium falciparum [6] and 4.2 in test [7].
With `Clc1ccc2c(Nc3ccc(CNC[C@@H]4CCCN5CCCC[C@H]45)c(Cl)c3)ccnc2c1`, the concentration for half-maximal inhibition (IC50) in the test with Plasmodium falciparum [3] was found to be 23.6 nM; with Plasmodium falciparum [5], 28.8 nM; in test [1], 5520 nM; in test [2], 2770 nM. Besides, the “Ratio IC50” value in the test with Plasmodium falciparum [4] came to 1.8; in the test with Plasmodium falciparum [6], 28; in test [7], 1.2.

One may read the IC50 as the concentration that gives 50% inhibition. Low values mean higher potency, high ones lower potency.
